Beta apoptosis – blocks beta cell apoptosis. INS-1E cytokine-induced death, ATP luminescence, 48 h; percent of positive-control rescue, neutral wells zero. protection from apoptosis, % (no concentration beside the values). hit rate 0.8% among 300,000. AID 435005;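 active means Every replicate reaches about 75%, or at least half do and their mean reaches it too, limit read from the data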;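 further: 0% = cytokine-treated negative control wells and 100% = positive control rescue; higher means more ATP so stronger rescue from cytokine killing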
HIF activator – HIF pathway transcriptional activation. U2OS HRE-luciferase reporter, luminescence; normalized: DMSO 0%, desferrioxamine 100%. activation, % at 7.5 µM (by protocol). hit rate 0.32% among 300,000. AID 1910;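 active means mean activation of at least 10% of the iron chelator positive control signal, with at least half of replicates also reaching 10%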
T cruzi repl – blocks replication of Trypanosoma cruzi; inhibition, % (test concentration not listed); hit rate 1.4% among 300,000; T. cruzi beta-gal in NIH3T3, luminescence, 90 h;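 active means mean inhibition across valid replicates above about 55%, limit read from the data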;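 further: signal also drops with host cell toxicity which is not excluded here; 0% = plate median of DMSO wells and 100% = zero luminescence signal; higher percent means less beta-gal luminescence so fewer parasites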
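System: Mouse NIH/3T3 fibroblasts infected with β-gal-expressing T. cruzi Tulahuen C4 | Quantity: NIH/3T3 cells, 5,000 per well | Reagent: 5000 reporter trypomastigotes per well | Dosing: Compound pinned at 50 nL/well, DMSO | Schedule: 3 h host attachment, then at least 90 h co-culture | Detection: GalScreen luminescence, 60 min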
CSC inhib – cancer stem cell inhibition; inhibition, % at 7.5 µM; hit rate 1.1% among 300,000; cancer stem cell-like cells viability, luminescence; in the data active means inhibition above about 75%; tested in HMLE shEcad cells
SKKanGAS inh – blocks kanamycin growth of S. pyogenes SKKanGAS strain. BacTiter-Glo, 6 h. inhibition, % at 7.5 µM. hit rate 1.3% among 300,000. AID 1662;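 active means mean replicate score, as percent of positive control median, at least 50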;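 further: strain carries kanamycin resistance gene driven by streptokinase promoter and grows in 40 µg/ml kanamycin; loss of luminescence reflects streptokinase promoter inhibition or plain growth inhibition; 0% = median of DMSO wells and 100% = positive control at its reference dose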
PfHsp90 set2 – reduces growth (ATP signal) of yeast expressing P. falciparum Hsp90. S. cerevisiae expressing PfHsp90, BacTiter-Glo ATP, 48 h; yeast lacking PDR1 and PDR3 efflux regulators. inhibition, % at 9.4 µM. hit rate 0.32% among 310,000. AID 504621;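 active means every replicate shows inhibition above about 80%, whatever the replicate mean, limit read from the data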;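 further: 0% = DMSO neutral controls and 100% = 20 µM radicicol positive controls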
Starred values were filed as active, the others as inactive; u = inconclusive; x = no result shown. This is a sample that favours compounds with a hit; in the whole collection about 3.6% have one here.

SMILES	Beta apoptosis	HIF activator	T cruzi repl	CSC inhib	SKKanGAS inh	PfHsp90 set2
COCCC(=O)N1CCC(Oc2ccc(C(=O)NCCc3ccccn3)cc2)CC1	-4	0	2	-1	-9	-9
CCCC(=O)N1CCN(c2nc3ccccc3s2)CC1	3	0	-4	1	-9	17
Cc1ccc(-c2cn(-c3ccccc3)c3[n+]2CCCS3)cc1	111*	0	44	20	-2	2
CCCCN1/C(=C/c2ccc3ccccc3[n+]2CC)Sc2ccccc21	x	0	63*	x	-14	-8
COc1cc([N+](=O)[O-])cc2cc(C(=O)N3CCCC3)c(=O)oc12	-15	0	6	-3	-2	-4
N#Cc1ccc(-c2csc(NNC(=O)c3ccc(Br)cc3)n2)cc1	78*	9.7*	x	9	24	-6
CCCC(c1nnnn1Cc1ccco1)N1CCN(c2cc(Cl)ccc2C)CC1 (stereo not drawn)	2	x	x	136*	x	9
O=C(Nc1csc([N+](=O)[O-])c1)Nc1c(Cl)cccc1Cl	-15	-1	27	14	6	21
COc1ccc(CCNCc2ccc(OCc3ccc(Cl)nc3)c(OC)c2)cc1OC	2	0	57*	7	0	19
CCOC(=O)C(=O)NNc1ccc(C)cc1	-8	0	u	102*	-2	25
COc1ccc(C2=NS(=O)(=O)N(C)C(C(=O)NC3CCCC3)=C2)cc1OC	2	0	1	0	-4	-3
C=CCN(C(=O)CSC1=NC(=O)CN1C(C)=O)c1nc(C)c(-c2ccccc2)s1	-15	1	70*	28	-15	-23
COc1ccc(/C=N/Nc2cc(C)nc(-n3nc(C)cc3C)n2)cc1	90*	1	44	19	6	16
O=C(CNC(=O)c1ccc(Cl)cc1)OC1CCOC1=O (stereo not drawn)	-1	0	-10	-26	0	-33
O=C(CCCn1c(=O)c2ccccc2n(Cc2cccc(F)c2)c1=O)NC1CCN(Cc2ccccc2)CC1	8	-1	31	-4	-4	x
CCCCCCCCOC(=O)c1cc([N+](=O)[O-])c(Sc2ncnc3nc[nH]c23)c([N+](=O)[O-])c1	x	x	x	x	x	107*
O=[N+]([O-])c1cccc(C2NCC(c3ccccc3Cl)c3c2[nH]c2ccccc32)c1 (stereo not drawn)	9	-1	45	131*	21	1
Nc1nc(-c2ccccc2)c(C(=O)Nc2ccccc2)s1	-15	0	7	0	-8	-28
CC(C)CNc1ncnc2c1sc1nc(N3CCOCC3)c3c(c12)CC(C)(C)OC3	5	0	6	-20	-6	-12
Oc1c(I)cc(Cl)c2cccnc12	7	0	-3	84*	100*	111*
CSc1ccc(C=NNc2ccc(S(=O)(=O)Nc3ccccc3C(=O)O)cc2[N+](=O)[O-])cc1	10	x	x	25	x	-1
Cc1cccc(N(CC(=O)NC2CCCC2)C(=O)c2cc3cc4cccc(C)c4nc3s2)c1C	38	0	57*	38	9	-22
CC(CNC(=S)Nc1cc(F)cc(F)c1)CSc1ccc(Cl)cc1 (stereo not drawn)	13	-1	7	87*	55*	12
O=Nc1c(O)c2ccccc2c2ccccc12	109*	-5	-8	122*	66*	111*
COc1cc2c(c(OC)c1OC)-c1ccc(N(C)CC(OC)OC)c(=O)cc1[C@@H](NC(C)=O)CC2	30	0	18	75*	2	14
SMILES	Beta apoptosis	HIF activator	T cruzi repl	CSC inhib	SKKanGAS inh	PfHsp90 set2
Cc1ccccc1/C=N/Nc1ccnc2cc(Cl)ccc12	95*	-1	60*	84*	-28	-13
CCn1c(N2CCC(Cc3ccccc3)CC2)nc2c1c(=O)[nH]c(=O)n2C	1	17*	7	-1	-4	-27
O=C1CCCc2ccccc2N1Cc1ccc(F)cc1	-2	42*	-5	-6	3	-5
O=C(NC12CC3CC(CC(C3)C1)C2)c1ccc(-c2ccccc2Cl)o1	16	2	u	125*	39	33
CCOC(=O)C1=C(c2ccccc2)NC(N)=NC1c1ccc(OCc2ccc(Cl)cc2)c(OC)c1 (stereo not drawn)	-11	1	21	76*	31	8
COc1ccccc1CNC(=O)c1ccc(-c2ccccc2C(F)(F)F)o1	2	1	8	31	-1	1
CN(C)CCCNC(=O)c1ccccn1	-11	-1	-18	-17	-5	x
CCCCn1c(N)c(N(CCOC)C(=O)CCN2C(=O)C3CC=CCC3C2=O)c(=O)[nH]c1=O (stereo not drawn)	x	x	x	x	x	-5
COc1cc(C2CC(c3cccs3)=NN2C(=O)CCl)ccc1OC(F)F (stereo not drawn)	x	0	61*	34	2	-11
N#C/C(=C\c1c[nH]c2ccc(Br)cc12)c1ccccn1	12	4	2	79*	51*	-5
Clc1cc2cccnc2c2ncccc12	87*	x	x	121*	x	3
NS(=O)(=O)c1ccc(CCNc2ccccc2[N+](=O)[O-])cc1	-1	1	-2	-2	3	1
CCOCCCn1c(=N)c(C(=O)NCc2ccc3c(c2)OCO3)cc2c(=O)n3cccc(C)c3nc21	18	0	58*	17	2	2
COCCNC(=O)CCC1CCN(Cc2ccc(-c3ccccc3)cc2)CC1	x	-1	58*	-7	1	4
C=CCn1cnc2c(c1=O)c1nc3ccccc3nc1n2/N=C/c1cccc(OC)c1OC	2	x	x	33	x	-38
NC(=O)CC(NC(=O)c1ccc(Br)cc1)c1ccc(N2CCN(c3ccccc3)CC2)c([N+](=O)[O-])c1 (stereo not drawn)	x	0	5	-19	22	x
Cc1ccc(NC(=S)N=Nc2c(O)[nH]c3ccccc23)cc1	x	2	68*	53	73*	-37
COc1ccc(CCNC(=O)c2cc(-c3ccco3)on2)cc1OC	41	17*	-16	24	0	4
O=C(O)C1CCCCC1C(=O)Nc1ccc(S(=O)(=O)N2CCOCC2)cc1 (stereo not drawn)	x	x	x	x	x	2
CCCS(=O)(=O)N1CCN(Cc2ccc3c(c2)c2ccccc2n3CC)CC1	-3	0	u	-7	-16	1
O=C(CCl)Nc1cccc(Oc2cnccn2)c1	-6	0	1	14	-3	16

Source: PubChem
